Test results published in ChEMBL document CHEMBL1177842, “New 6-amino-[1,2,4]triazolo[3,4-b][1,3,4]thiadiazines and [1,2,4]triazolo[3,4-b] [1,3,4]thiadiazin-6-ones: synthesis, characterization and antibacterial activity evaluation” (2010).
≈ marks a conversion by molar mass, not a printed value. Calls of active or inactive are those of the source. No cut-off for these calls is given here.

Columns and labels:
Assay type in all cases: functional
[1] = test system: Citrobacter freundii; test: Antibacterial activity against Citrobacter freundii […] after 24 hrs by broth microdilution technique
How it was run: (§1)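 MIC by broth microdilution following NCCLS recommendations. Strains were grown in Mueller-Hinton broth and the inoculum was 5 × 10^5 cfu in 1 mL. Compounds were dissolved in DMSO and serially diluted in tubes to final concentrations of 1024 down to 2 µg/mL. 24 h old inoculum was added. After 35 °C for 24 h, the MIC was the lowest concentration inhibiting visible growth. Tetracycline and ampicillin served as standards.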

[2] = test system: Staphylococcus epidermidis; test: Antibacterial activity against Staphylococcus epidermidis ATCC 14990 after 24 hrs by broth microdilution technique; settings: ATCC 14990, 24 h; how it was run: as §1
[3] = test system: Enterobacter cloacae; test: Antibacterial activity against Enterobacter cloacae ATCC 49141 after 24 hrs by broth microdilution technique; how it was run: as §1
[4] = test system: Bacillus cereus; test: Antibacterial activity against Bacillus cereus ATCC 13061 after 24 hrs by broth microdilution technique; how it was run: as §1
[5] = test system: Escherichia coli; test: Antibacterial activity against Escherichia coli ATCC 25922 after 24 hrs by broth microdilution technique; settings: ATCC 25922, 24 h; how it was run: as §1
[6] = test system: Acinetobacter baumannii; test: Antibacterial activity against Acinetobacter baumannii ATCC 19606 after 24 hrs by broth microdilution technique; how it was run: as §1
[7] = test system: Pseudomonas aeruginosa; test: Antibacterial activity against Pseudomonas aeruginosa ATCC 9027 after 24 hrs by broth microdilution technique; how it was run: as §1
[8] = test system: Staphylococcus aureus; test: Antibacterial activity against Staphylococcus aureus ATCC 25923 after 24 hrs by broth microdilution technique; settings: ATCC 25923, 24 h; how it was run: as §1
[9] = test system: Enterococcus faecalis; test: Antibacterial activity against Enterococcus faecalis ATCC 29212 after 24 hrs by broth microdilution technique; settings: ATCC 29212, 24 h; how it was run: as §1

| SMILES | MIC [1] [µg/mL] | MIC [2] [µg/mL] | MIC ([3]; ATCC 49141, 24 h) [µg/mL] | MIC ([4]; ATCC 13061, 24 h) [µg/mL] | MIC [5] [µg/mL] | MIC ([6]; ATCC 19606, 24 h) [µg/mL] | MIC ([7]; ATCC 9027, 24 h) [µg/mL] | MIC [8] [µg/mL] | MIC [9] [µg/mL] | MIC [3] | MIC [4] | MIC [6] | MIC [7] |
| --- | --- | --- | --- | --- | --- | --- | --- | --- | --- | --- | --- | --- | --- |
| O=c1[nH]n2c(-c3ccc(S(=O)(=O)c4ccc(Br)cc4)cc3)nnc2sc1=O | 512 (≈ 1100 µM) | 512 (≈ 1100 µM) | 512 (≈ 1100 µM) | 1020 (≈ 2200 µM) | 512 (≈ 1100 µM) | 1020 (≈ 2200 µM) | 64 (≈ 138 µM) | 64 (≈ 138 µM) | 1020 (≈ 2200 µM) | – | – | – | – |
| CN(C)[C@@H]1C(O)=C(C(N)=O)C(=O)[C@@]2(O)C(O)=C3C(=O)c4c(O)cccc4[C@@](C)(O)[C@H]3C[C@@H]12 [TETRACYCLINE] | 2 (≈ 4.5 µM) | 32 (≈ 72 µM) | – | < 2 | 2 (≈ 4.5 µM) | 2 (≈ 4.5 µM) | 16 (≈ 36 µM) | < 2 | 32 (≈ 72 µM) | inactive | – | – | – |
| O=C1CSc2nnc(-c3ccc(S(=O)(=O)c4ccccc4)cc3)n2N1 | 512 (≈ 1370 µM) | 32 (≈ 85.9 µM) | 512 (≈ 1370 µM) | 1020 (≈ 2750 µM) | 128 (≈ 344 µM) | 256 (≈ 687 µM) | 128 (≈ 344 µM) | 512 (≈ 1370 µM) | 1020 (≈ 2750 µM) | – | – | – | – |
| Nn1c(-c2ccc(S(=O)(=O)c3ccccc3)cc2)n[nH]c1=S | 512 (≈ 1540 µM) | 128 (≈ 385 µM) | 512 (≈ 1540 µM) | 1020 (≈ 3080 µM) | 512 (≈ 1540 µM) | 512 (≈ 1540 µM) | 512 (≈ 1540 µM) | 512 (≈ 1540 µM) | 1020 (≈ 3080 µM) | – | – | – | – |
| Nn1c(S)nnc1-c1ccc(S(=O)(=O)c2ccc(Br)cc2)cc1 | 512 (≈ 1240 µM) | 512 (≈ 1240 µM) | 512 (≈ 1240 µM) | 1020 (≈ 2490 µM) | 1020 (≈ 2490 µM) | 128 (≈ 311 µM) | 512 (≈ 1240 µM) | 512 (≈ 1240 µM) | 1020 (≈ 2490 µM) | – | – | – | – |
| O=S(=O)(c1ccc(Cl)cc1)c1ccc(-c2nnc3n2N=C(Nc2ccccc2)CS3)cc1 | 128 (≈ 266 µM) | 1020 (≈ 2120 µM) | 1020 (≈ 2120 µM) | 1020 (≈ 2120 µM) | 128 (≈ 266 µM) | 512 (≈ 1060 µM) | 64 (≈ 133 µM) | 256 (≈ 531 µM) | 1020 (≈ 2120 µM) | – | – | – | – |
| O=C1CSc2nnc(-c3ccc(S(=O)(=O)c4ccc(Br)cc4)cc3)n2N1 | 512 (≈ 1130 µM) | 1020 (≈ 2270 µM) | 512 (≈ 1130 µM) | 1020 (≈ 2270 µM) | 128 (≈ 284 µM) | 256 (≈ 567 µM) | 128 (≈ 284 µM) | 1020 (≈ 2270 µM) | 1020 (≈ 2270 µM) | – | – | – | – |
| O=S(=O)(c1ccc(Br)cc1)c1ccc(-c2nnc3n2N=C(Nc2ccccc2)CS3)cc1 | 512 (≈ 973 µM) | 1020 (≈ 1950 µM) | 512 (≈ 973 µM) | 512 (≈ 973 µM) | 256 (≈ 486 µM) | 512 (≈ 973 µM) | 256 (≈ 486 µM) | 1020 (≈ 1950 µM) | 1020 (≈ 1950 µM) | – | – | – | – |
| Nn1c(SCC(=O)Nc2ccccc2)nnc1-c1ccc(S(=O)(=O)c2ccc(Cl)cc2)cc1 | 512 (≈ 1020 µM) | 256 (≈ 512 µM) | 512 (≈ 1020 µM) | 1020 (≈ 2050 µM) | 128 (≈ 256 µM) | 1020 (≈ 2050 µM) | 32 (≈ 64 µM) | 128 (≈ 256 µM) | 1020 (≈ 2050 µM) | – | – | – | – |
| CCOC(=O)C1Sc2nnc(-c3ccc(S(=O)(=O)c4ccc(Cl)cc4)cc3)n2NC1=O (configuration not stated) | 512 (≈ 1070 µM) | 1020 (≈ 2140 µM) | 512 (≈ 1070 µM) | 1020 (≈ 2140 µM) | 512 (≈ 1070 µM) | 1020 (≈ 2140 µM) | 128 (≈ 267 µM) | 1020 (≈ 2140 µM) | 1020 (≈ 2140 µM) | – | – | – | – |
| CC1(C)S[C@@H]2[C@H](NC(=O)[C@H](N)c3ccccc3)C(=O)N2[C@H]1C(=O)O [AMPICILLIN] | 2 (≈ 5.72 µM) | < 2 | – | – | – | – | – | < 2 | < 2 | inactive | inactive | inactive | inactive |
| Nn1c(SCC(=O)O)nnc1-c1ccc(S(=O)(=O)c2ccccc2)cc1 | 512 (≈ 1310 µM) | 128 (≈ 328 µM) | 1020 (≈ 2620 µM) | 1020 (≈ 2620 µM) | 64 (≈ 164 µM) | 1020 (≈ 2620 µM) | 256 (≈ 656 µM) | 256 (≈ 656 µM) | 512 (≈ 1310 µM) | – | – | – | – |
| Nn1c(SCC(=O)Nc2ccccc2)nnc1-c1ccc(S(=O)(=O)c2ccc(Br)cc2)cc1 | 1020 (≈ 1880 µM) | 256 (≈ 470 µM) | 256 (≈ 470 µM) | 512 (≈ 940 µM) | 256 (≈ 470 µM) | 1020 (≈ 1880 µM) | 128 (≈ 235 µM) | 64 (≈ 118 µM) | 1020 (≈ 1880 µM) | – | – | – | – |
| Nn1c(SCC(=O)O)nnc1-c1ccc(S(=O)(=O)c2ccc(Br)cc2)cc1 | 512 (≈ 1090 µM) | 512 (≈ 1090 µM) | 1020 (≈ 2180 µM) | 1020 (≈ 2180 µM) | 64 (≈ 136 µM) | 1020 (≈ 2180 µM) | 256 (≈ 545 µM) | 512 (≈ 1090 µM) | 512 (≈ 1090 µM) | – | – | – | – |
| Nn1c(-c2ccc(S(=O)(=O)c3ccc(Cl)cc3)cc2)n[nH]c1=S | 512 (≈ 1400 µM) | 512 (≈ 1400 µM) | 512 (≈ 1400 µM) | 1020 (≈ 2790 µM) | 1020 (≈ 2790 µM) | 128 (≈ 349 µM) | 128 (≈ 349 µM) | 512 (≈ 1400 µM) | 1020 (≈ 2790 µM) | – | – | – | – |
| Nn1c(SCC(=O)O)nnc1-c1ccc(S(=O)(=O)c2ccc(Cl)cc2)cc1 | 512 (≈ 1210 µM) | 256 (≈ 603 µM) | 1020 (≈ 2410 µM) | 1020 (≈ 2410 µM) | 64 (≈ 151 µM) | 1020 (≈ 2410 µM) | 256 (≈ 603 µM) | 128 (≈ 301 µM) | 256 (≈ 603 µM) | – | – | – | – |
| O=C1CSc2nnc(-c3ccc(S(=O)(=O)c4ccc(Cl)cc4)cc3)n2N1 | 512 (≈ 1260 µM) | 256 (≈ 629 µM) | 512 (≈ 1260 µM) | 1020 (≈ 2520 µM) | 128 (≈ 315 µM) | 256 (≈ 629 µM) | 128 (≈ 315 µM) | 256 (≈ 629 µM) | 512 (≈ 1260 µM) | – | – | – | – |
